Screening results from PubChem.
APJ agonist: APJ receptor agonism. AID 2520. 330,000 compounds, 0.11% hits. CHO-K1 APJ PathHunter beta-arrestin, luminescence; 0% DMSO wells, 100% apelin. activation, % at 20 µM. P35414;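 active = activation more than six SD over the plate average, tested at 20 µM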;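 also: 0% = DMSO alone and 100% = apelin-13 at 10 nM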
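Test system: CHO-K1 APJ beta-arrestin complementation cell line. Amount: cell density 1000 per well. Controls: DMSO negative, 10 nM Apelin-13 positive. Signal: luminescent beta-gal fragment complementation, chemiluminescent substrate. Read-out basis: agonist-driven arrestin binding to APJ. Timing: compound stimulation 90 min at 25 °C, detection 60 min.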
CCR6 antag: antagonists of human CCR6 receptor; CHO-K1 CCR6 PathHunter beta-arrestin, luminescence, CCL20-stimulated; inhibition, % at 20 µM; 340,000 compounds, 0.49% hits; AID 493098;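 active = compounds whose inhibition of the agonist-driven luminescence signal at 20 µM reaches about 50%, limit read from the data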;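 also: cells stimulated with CCL20 at 14 nM final; plate controls were DMSO with CCL20 for no effect and DMSO without agonist for full effect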
Target sequence (P51684 whole entry, looked up): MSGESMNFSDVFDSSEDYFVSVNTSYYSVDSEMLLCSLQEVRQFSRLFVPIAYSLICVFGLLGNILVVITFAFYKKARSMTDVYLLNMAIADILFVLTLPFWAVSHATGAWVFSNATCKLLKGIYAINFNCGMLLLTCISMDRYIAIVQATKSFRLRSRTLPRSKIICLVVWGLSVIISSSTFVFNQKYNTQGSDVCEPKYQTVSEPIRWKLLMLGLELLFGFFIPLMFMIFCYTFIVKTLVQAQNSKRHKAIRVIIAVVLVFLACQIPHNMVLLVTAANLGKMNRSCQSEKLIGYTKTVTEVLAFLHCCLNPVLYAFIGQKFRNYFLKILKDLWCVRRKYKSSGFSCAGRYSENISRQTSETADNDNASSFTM
EBI2 block: antagonists of human EBI2 receptor. inhibition, % at 5 µM. AID 651636. P32249. EBI2 beta-arrestin recruitment, luminescence, 7a,25-OHC stimulated. 360,000 compounds, 0.81% hits; in the data active = inhibition above about 38%;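 also: enzyme fragment complementation signal reports receptor beta-arrestin coupling in cells; 0% = agonist plus DMSO wells and 100% = wells without agonist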
APJ antagonist: APJ receptor antagonism; CHO-K1 APJ beta-arrestin complementation, luminescence; inhibition, % at 20 µM; 330,000 compounds, 0.32% hits; AID 2521;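 active = inhibition above about 40% at 20 µM, limit read from the data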;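 also: cells challenged with 10 nM apelin-13 agonist together with compound; plate controls were apelin-13 plus DMSO wells for no effect and DMSO wells lacking apelin-13 for full effect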
HTR2A ag: activates the mouse 5-HT2A serotonin receptor. 360,000 compounds, 0.66% hits. activation, % at 7.6 µM. CHO-K1 mHTR2A beta-arrestin complementation, luminescence; percent of 30 µM serotonin response;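 active = activation above a run cutoff, the mean activation of all tested compounds plus 3 SD, cut at about 14% in these data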;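 also: 0% = plate median of compound wells and 100% = 30 µM serotonin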
CXCR6 inh: CXCR6 (human) receptor inhibition. CHO-K1 PathHunter CXCR6 beta-arrestin, luminescence. O00574. inhibition, % at 20 µM. 360,000 compounds, 0.36% hits; in the data active = inhibition above about 34%, passing the limit was not always enough;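 also: antagonist mode with CXCL16 agonist at 10 nM final; 0% = 10 nM CXCL16 with DMSO and 100% = unstimulated wells without agonist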
Target sequence (O00574 whole entry, looked up): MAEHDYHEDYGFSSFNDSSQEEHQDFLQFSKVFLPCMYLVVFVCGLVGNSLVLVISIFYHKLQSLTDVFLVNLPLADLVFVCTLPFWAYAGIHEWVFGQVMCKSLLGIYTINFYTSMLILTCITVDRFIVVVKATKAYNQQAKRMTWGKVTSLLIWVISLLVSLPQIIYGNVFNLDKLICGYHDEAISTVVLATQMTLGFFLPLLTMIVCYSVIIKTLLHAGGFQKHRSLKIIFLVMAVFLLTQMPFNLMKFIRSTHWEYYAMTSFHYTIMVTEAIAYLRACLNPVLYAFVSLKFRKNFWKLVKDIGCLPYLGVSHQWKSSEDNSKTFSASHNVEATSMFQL
EBI2 conf: confirmation of human EBI2 receptor antagonists. shares compounds with EBI2 block. inhibition, % at 5 µM. 2,400 compounds, 29% hits. EBI2 beta-arrestin luminescence, 7a,25-OHC antagonism;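 active = inhibition of at least 50%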
EBI2 agonist: counter-screen for EBI2 antagonists: EBI2 agonist activity. shares compounds with EBI2 block. EBI2-expressing cells, agonist mode, luminescence, 60 min; 0% vehicle, 100% 7α,25-dihydroxycholesterol control. activation, % at 5 µM. 2,400 tested, under 10 active. AID 652000;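 active = activation of at least 50%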
bGal cs: inhibits E. coli beta-galactosidase, counter-screen for EBI2 antagonists. shares compounds with EBI2 block. purified beta-galactosidase, luminescent Galacton Star, 15 min. inhibition, % at 5 µM. 2,400 compounds, 1% hits;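 active = replicate-average signal at least 3 plate SD below neutral wells, shown as high inhibition, flagging enzyme-inhibiting false positives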;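 also: 0% = DMSO wells with enzyme and 100% = wells lacking enzyme; higher means stronger loss of beta-gal luminescence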
* marks the source's active call; other numbers are inactive results; nt = no result shown. Most compounds without a hit are left out; they make up all but 2.1% or so of the library.

SMILES	APJ agonist	CCR6 antag	EBI2 block	APJ antagonist	HTR2A ag	CXCR6 inh	EBI2 conf	EBI2 agonist	bGal cs
O=[N+]([O-])c1ccc(N2CCOCC2)cc1O	-2.6	14.1	4.3	-6.5	-2.2	3.8	nt	nt	nt
O=C([C@H]1O[C@@H](n2ccc(=O)[nH]c2=O)[C@H](O)[C@@H]1O)N1CCN(Cc2ccccn2)CC1	nt	nt	-5.3	nt	-2.6	-4.3	nt	nt	nt
Cc1ccn2cc(CSc3ccccc3)nc2c1	-4.0	-7.4	-1.3	-1.8	-3.2	7.3	nt	nt	nt
O=C(/C=C/c1cccc(Cl)c1)N1CCC(Cc2ccccc2)CC1	-1.8	19.9	70.3*	-2.3	-4.1	-6.3	50.8*	-0.4	-20.9
CCS(=O)(=O)N1CCC(C(=O)NCc2ccc3c(c2)OCO3)CC1	-0.7	-0.1	-4.8	-8.7	-1.9	-2.5	nt	nt	nt
CC(=O)Nc1ccc(C(=O)OCC(=O)c2ccc(S(=O)(=O)N3CCCCC3)cc2)cc1	-9.3	29.9	7.1	-7.2	9.5	20.9	nt	nt	nt
O=C(Nc1cccnc1)/C(N=Nc1c(Cl)cccc1Cl)=C(\O)c1ccccc1	-2.9	8.6	50.9*	15.3	-0.7	9.2	35.0	4.5	4.2
COc1ccc(C(NC(=O)C2CCN(CCOc3ccc(Cl)cc3)CC2)c2cccs2)cc1 (centres undefined)	nt	nt	46.1*	nt	2.2	3.9	32.1	0.5	9.2
COc1ccc(C(=O)N2CCN(c3ccc([N+](=O)[O-])c(-n4nc(C)cc4C)c3)CC2)cc1	-0.7	17.5	59.5*	-0.1	4.4	5.5	24.2	-0.8	-5.6
CC1CCN(CCCNC(=O)C2CCN(S(=O)(=O)N3CCCCC3)CC2)CC1	-1.4	-2.3	-9.4	7.9	0.8	-11.9	nt	nt	nt
CC(=O)n1cc([C@H]2C=C(C(=O)N3CCN(Cc4ccccc4)CC3)O[C@@H](OCc3ccc(CO)cc3)C2)c2ccccc21	0.6	0.7	46.8*	-14.1	-9.6	7.6	15.9	-0.5	-9.6
COc1ccc(-c2csc(N(CC(C)C)C(=O)c3ccco3)n2)cc1	-3.3	19.1	44.4*	-13.9	-2.7	1.7	30.7	-1.2	-13.0
COc1ccc(CCNc2ccc(C)cc2)cc1	-3.2	10.8	53.9*	-8.4	3.5	-3.3	40.4	-1.9	-5.5
CCCCCCCCCCCCCCCC(O)C[N+](C)(C)CCO (centres undefined)	nt	33.7	0.5	nt	-0.6	21.4	nt	nt	nt
CCc1ccc(N=CC2=C(O)CC(c3ccco3)CC2=O)cc1 (centres undefined)	0.7	24.1	-11.4	-20.1	2.5	-1.5	nt	nt	nt
O=c1c(F)cn(C2CCCO2)c(=O)n1Cc1ccccc1F (centres undefined)	-3.9	-0.8	-3.4	11.9	-0.1	-2.7	nt	nt	nt
CC1CC(C)CN(S(=O)(=O)N2CCCC(C(=O)NCCc3ccc(Cl)cc3)C2)C1 (centres undefined)	-1.6	21.9	56.5*	-11.2	-0.7	-1.7	52.3*	-1.2	-17.6
Cc1cccc(N2CCN(C(=O)c3ccc4ccccc4c3)CC2C)c1 (centres undefined)	-2.1	10.9	64.8*	-2.2	0.1	0.6	41.7	-1.1	-14.8
Cc1ccc(SC(C)C(=O)NC2CC2)cc1 (centres undefined)	9.8	4.0	-12.2	14.9	-6.1	-11.7	nt	nt	nt
COc1ccc(C(=O)Nc2ccncc2)c(OC)c1	-2.4	11.2	-2.2	-9.4	-2.9	2.4	nt	nt	nt
Cc1ccc(C)c(OCC(=O)Nc2nc3ccc([N+](=O)[O-])cc3s2)c1C	-1.8	14.1	10.1	3.4	-2.1	7.0	nt	nt	nt
COc1ccc(-c2cc(-c3ccc(OC)cc3)c(C#N)c(SC)n2)cc1	0.3	9.1	30.3	-3.7	0.1	5.2	nt	nt	nt
CCOC(=O)c1cc(-c2csc(-c3ccc(C(F)(F)F)cc3)n2)on1	0.9	-5.8	-7.5	10.9	1.7	-1.8	nt	nt	nt
CSc1ccc(/C=C/C(=O)N2CCN(c3ccccn3)CC2)cc1	-0.7	10.3	93.1*	3.0	-2.4	-2.9	81.0*	-0.5	-15.2
Cc1ccc(OCCC(=O)OCC(=O)NC2CCCC(C)C2C)cc1 (centres undefined)	-2.4	7.8	-8.8	5.3	6.3	-0.3	nt	nt	nt
SMILES	APJ agonist	CCR6 antag	EBI2 block	APJ antagonist	HTR2A ag	CXCR6 inh	EBI2 conf	EBI2 agonist	bGal cs
COc1ccc(S(=O)(=O)N2CCN(C(=O)CCC3CCCC3)CC2)cc1	7.5	-1.6	3.0	3.2	-1.8	1.4	nt	nt	nt
COc1ccc(CCNC(C)=O)cc1	-2.8	3.4	-11.5	-10.8	1.3	2.9	nt	nt	nt
CCOC(=O)c1c2ccc(OCC(=O)N/N=C/c3ccc(C)cc3)cc2n2ccccc12	5.3	-1.0	47.7*	-68.4	0.1	-23.5	37.9	0.9	7.9
Cc1ccc(/C=C/C(=O)NCc2ccncc2)cc1	0.4	0.5	63.6*	11.6	0.5	5.2	30.9	-1.2	-8.3
CCCN(CCC)C(=O)C1CCN(c2ccc(S(=O)(=O)N3CCOCC3)cc2[N+](=O)[O-])CC1	1.6	3.3	62.0*	0.7	2.8	7.6	25.1	0.6	0.7
Cn1c(O)c(N=Nc2ccccc2)c2ccccc21	-4.6	9.8	2.6	3.3	0.4	-0.3	nt	nt	nt
CCc1ccc(OCC(O)CN2CCN(c3ccccn3)CC2)cc1 (centres undefined)	-2.5	-2.1	19.3	-4.0	9.7	7.2	nt	nt	nt
Cc1cc(C(=O)N2CCCC(C(=O)c3cc(F)ccc3F)C2)c(C)o1 (centres undefined)	-6.0	14.2	3.6	-0.2	0.7	1.0	nt	nt	nt
O=C(NCc1ccc2c(c1)OCO2)C1CCN(S(=O)(=O)c2ccc(Br)s2)CC1	3.1	-3.5	44.0*	1.2	6.8	-3.7	18.4	-1.4	-4.0
CCN(C(=O)CN1C(=O)NC(c2ccccc2)(c2ccccc2)C1=O)c1ccccc1	-3.5	7.3	1.2	-0.1	-2.6	0.1	nt	nt	nt
COCCCN(Cc1ccco1)C(=O)Cn1ncc2c(=O)oc3ccc(C)cc3c21	-0.9	10.9	54.9*	-10.6	3.7	-6.9	39.7	-1.5	-11.8
Cc1ccc(C)c(CN2CCC(CNC(=O)Nc3ccc(Br)cc3F)CC2)c1	-1.8	12.6	52.2*	-15.3	-6.9	-3.0	10.6	1.4	1.2
CC(C)(C)c1csc(NC(=O)Nc2ccccc2)n1	0.9	-1.6	42.7*	-22.8	-5.3	-4.4	31.7	-1.2	-10.0
COc1ccc(-c2cc3nc(C)c(CCC(=O)NCc4ccc(F)cc4)c(C)n3n2)c(OC)c1	1.4	-1.3	52.7*	10.4	3.6	-11.4	40.5	2.3	-7.3
CCOC(=O)c1ccc(NC(=O)c2ncn3c2C(=O)NC[C@@H]3C)cc1	nt	nt	-7.7	nt	-3.8	-17.3	nt	nt	nt
